Legend:
[1] = folding enthalpy; higher = less favourable; fluorescence melt of hairpins on a sequencing array, two-state fit; conditions: sodium 0.088 M
Summary of the method: (§1)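 Folding enthalpy and melting temperature were estimated with bootstrapped two-state fits and combined across four replicates by inverse-variance weighting, with fitted temperatures raised by 9.35 °C to match UV melts. The data were Cy3 fluorescence of library hairpins, with annealed Cy3 and quencher oligos, on a sequenced MiSeq flow cell in 50 mM Na-HEPES pH 8.0, 25 mM NaCl, imaged in 2.5 °C steps up to 60 °C and normalised to pre-quench Cy3 and control constructs.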

[2] = melting temperature; fluorescence melt of hairpins on a sequencing array, two-state fit, raised by 9.35 °C to match UV melts; conditions: sodium 0.088 M
Summary of the method: as §1

| Sequence | folding enthalpy [1] [kJ/mol] | Tm [2] [°C] |
| --- | --- | --- |
| GAGTAGGGAAACCTGCTC (((.(((....))).))) | -144 | 48.5 |
| GAGTCAGGAAACTGATTC ((.((((....)))).)) | -113 | 39.8 |
| GAGTCCCGAAAGGGGCTC (((.(((....))).))) | -121 | 69.2 |
| GAGTCCCGAAAGGGTCTC (((.(((....))).))) | -128 | 53 |
| GAGTCCGAAAGGAAACTC ((((((....)))..))) | -81.3 | 40.2 |
| GAGTCCGAAAGGAAGCTC ((((((....)))..))) | -73.7 | 37.4 |
| GAGTCCGAAAGGACACTC ((((((....)))..))) | -52.4 | 54.4 |
| GAGTCCGAAAGGACCTC ((((((....))).))) | -55.1 | 54.5 |
| GAGTCCGGAAACGGATTC ((.((((....)))).)) | -103 | 49.9 |
| GAGTCGAAAGACTC (((((....))))) | -123 | 60.8 |
| GAGTCGACGAAAGTCCTC (((..(((....)))))) | -41 | 26.6 |
| GAGTCGGGAAACCAACTC ((((.((....)).)))) | -129 | 38.9 |
| GAGTCGGGAAACTGACTC (((((.(....).))))) | -168 | 52.6 |
| GAGTCTGAAAAGACTC ((((((....)))))) | -159 | 59 |
| GAGTCTGGAAACAGATTC ((.((((....)))).)) | -110 | 40.9 |
| GAGTGACCGAAAGGTCTC (((..(((....)))))) | -41.3 | 35 |
| GAGTGACGAAAGTCTCTC (((.(((....))).))) | -135 | 50.9 |
| GAGTGAGGAAACTCACTC (((((((....))))))) | -170 | 61.6 |
| GAGTGAGGAAACTTGCTC (((..((....))..))) | -53.9 | 37.5 |
| GAGTGCGAAAGCAACTC ((((((....))).))) | -78.5 | 59 |
| GAGTGCGGAAACGCACCC (.(((((....))))).) | -36.7 | 45.8 |
| GAGTGGAAACACTC (((((....))))) | -124 | 51 |
| GAGTGGACGAAAGTCCTC (((..(((....)))))) | -40.7 | 36 |

| Sequence | folding enthalpy [1] [kJ/mol] | Tm [2] [°C] |
| --- | --- | --- |
| GAGTGGCCGAAAGGCCTC (((..(((....)))))) | -29 | 38.3 |
| GAGTGGCGAAAGCCCTC (((.(((....)))))) | -68.5 | 51.3 |
| GAGTGGGGAAACCCATTC ((.((((....)))).)) | -114 | 42.5 |
| GAGTGGGGAAACTCACTC (((((.(....).))))) | -171 | 49.2 |
| GAGTGGGGAAACTCGCTC (((.(.(....).).))) | -124 | 40.4 |
| GAGTGTGAAAACACTC ((((((....)))))) | -146 | 60.9 |
| GAGTGTGGAAACACGCTC (((.(((....))).))) | -113 | 54.5 |
| GAGTGTGGAAACGCACTC (((((.(....).))))) | -176 | 52.8 |
| GAGTTGCCGAAAGGCCTC (((..(((....)))))) | -41.7 | 34.9 |
| GAGTTGCGAAAGCACCTC (((.(((....))).))) | -110 | 47 |
| GAGTTGCGAAAGCACTC (((.(((....)))))) | -90.8 | 53.9 |
| GAGTTGGAAACAACTC ((((((....)))))) | -145 | 57.3 |
| GAGTTGGGAAACCAACCC (.(((((....))))).) | -57.5 | 40.5 |
| GAGTTGGGAAACCAACTC (((((((....))))))) | -165 | 62 |
| GAGTTGGGAAACTGACTC ((((..(....)..)))) | -112 | 34.4 |
| GAGTTTGGAAACAAGCTC (((.(((....))).))) | -146 | 44.5 |
| GATAAACGAAAGTTATC (((.(((....)))))) | -63.3 | 33.9 |
| GATAAACGAAAGTTCATC (((.(((....))).))) | -114 | 29.2 |
| GATAACCGAAAGGTCATC (((.(((....))).))) | -89.1 | 37.2 |
| GATAACGAAAGTTATATC ((((((....)))..))) | -67.1 | 38.9 |
| GATAACGGAAACGTTACC (.(((((....))))).) | -68.9 | 34 |
| GATAATGGAAACGTTATC (((((.(....).))))) | -123 | 34.6 |
| GATACACCGAAAGGTATC (((..(((....)))))) | -55.3 | 30.3 |

| Sequence | folding enthalpy [1] [kJ/mol] | Tm [2] [°C] |
| --- | --- | --- |
| GATACACGAAAGTGAATC (((.(((....))).))) | -92.7 | 45.2 |
| GATACACGAAAGTGGATC (((.(((....))).))) | -156 | 56.6 |
| GATACAGGAAACCGTATC (((((.(....).))))) | -124 | 36.5 |
| GATACCCGAAAGGGAATC (((.(((....))).))) | -99.9 | 48 |
| GATACCGAAAGGTCTATC ((((((....)))..))) | -24.5 | 19.6 |
| GATACCGAAAGGTGCATC ((((((....)))..))) | -40.5 | 27.4 |
| GATACCGAAAGGTTATC ((((((....))).))) | -74.2 | 37.6 |
| GATACCGGAAACGATATC ((((.((....)).)))) | -108 | 34.8 |
| GATACGGGAAACCATATC ((((.((....)).)))) | -80.8 | 28.2 |
| GATACGGGAAACCGTATC (((((((....))))))) | -150 | 59.4 |
| GATAGAGCGAAAGCTATC (((..(((....)))))) | -54.5 | 32.3 |
| GATAGCCCGAAAGGGATC (((..(((....)))))) | -36.1 | 32.6 |
| GATAGCCGAAAGGCATC (((.(((....)))))) | -51 | 43.3 |
| GATAGCCGAAAGGCCATC (((.(((....))).))) | -57.7 | 39.6 |
| GATAGCGAAAGCTTATC ((((((....))).))) | -57.4 | 39 |
| GATAGCGCGAAAGCGATC (((..(((....)))))) | -39.6 | 32.2 |
| GATAGTGGAAACACTACC (.(((((....))))).) | -51.9 | 33.1 |
| GATAGTGGAAACACTGTC ((.((((....)))).)) | -124 | 43.4 |
| GATATACGAAAGTAATC (((.(((....)))))) | -39.5 | 23.8 |
| GATATCCCGAAAGGGATC (((..(((....)))))) | -33.7 | 32.5 |
| GATATCGGAAACGATATC (((((((....))))))) | -177 | 56.7 |
| GATATGACGAAAGTCATC (((..(((....)))))) | -44.6 | 33.3 |
